Screening data deposited in PubChem BioAssay by The Scripps Research Institute Molecular Screening Center.
This is a sample that favours compounds with a hit; in the whole collection about 2.3% have one here.
V1aR counter: V1a receptor agonism, counter-screen for OXTR agonists | CHO-V1R cells, Fluo-8 calcium fluorescence, agonist mode; 0% DMSO, 100% 3 nM vasopressin | activation, % at 3 µM | actives 0.25% (n = 320,000) | AID 2797;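 active = activation above the mean activation of all tested compounds plus 3 SD, per screening run, cut at about 20% in these data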;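 note: signal is peak over basal fluorescence ratio across a 100 second FLIPR read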
OXTR potentiate: human OXTR potentiation | CHO-OTR cells, Fluo-8 calcium fluorescence, potentiator mode; 0% = oxytocin EC15, 100% = EC100 | actives 0.061% (n = 320,000) | activation, % at 3 µM;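 active = activation above that plate's cutoff, the mean activation of tested compounds plus 3 SD, cut at about 6.6% in these data, passing the limit was not always enough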;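 note: 100% uses oxytocin at 75 nM as the full agonist control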
Target sequence (P30559 whole entry, looked up): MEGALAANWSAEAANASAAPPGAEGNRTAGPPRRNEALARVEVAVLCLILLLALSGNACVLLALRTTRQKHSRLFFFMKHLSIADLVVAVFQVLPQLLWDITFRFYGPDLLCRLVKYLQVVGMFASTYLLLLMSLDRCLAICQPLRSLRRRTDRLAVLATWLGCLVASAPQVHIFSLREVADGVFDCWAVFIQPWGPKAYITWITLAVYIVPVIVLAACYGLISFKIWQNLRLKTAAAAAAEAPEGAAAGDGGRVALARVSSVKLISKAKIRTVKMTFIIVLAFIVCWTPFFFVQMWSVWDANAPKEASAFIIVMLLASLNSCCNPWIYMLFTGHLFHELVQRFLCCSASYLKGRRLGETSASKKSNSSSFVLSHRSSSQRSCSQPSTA
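Assay system: CHO-OTR cells, human receptor / Also added: oxytocin at about EC15, sub-maximal agonist stimulus / Dosing: single dose, 3.0 µM nominal final compound concentration / Incubation: 6 min pre-incubation, 100 s read / Technique: Fluo-8 calcium dye fluorescence / Read-out: % activation vs EC15 and EC100 oxytocin / Benchmarks: EC15 oxytocin low, 75 nM oxytocin high / Replicates: singlicate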
TAAR1 agonist: human TAAR1 agonism; Q96RJ0; CHO RD-HGA16 TAAR1, Fluo-8 calcium fluorescence; vehicle wells 0%, saturating PEA agonist 100%; activation, % at 3 µM; actives 0.99% (n = 360,000); AID 624467;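 active = activation above the mean activation of all test compounds in the run plus 3 SD, cut at about 38% in these data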
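Test system: RD-HGA16 (CHO) cells co-expressing Gα16 and hTAAR1 | Doses: Single dose, 3 µM | Schedule: 17-24 h seeding, 75 min 37 °C dye, 30 min RT | Evaluation: % activation from peak over basal fluorescence ratio, DMSO-to-PEA scaled | Technique: Kinetic Fluo-8 calcium fluorescence | Benchmarks: Low control DMSO, high control PEA (EC100)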
OXTR ag: agonists of human oxytocin receptor | P30559 | CHO-OTR cells, Fluo-8 calcium fluorescence; normalized: DMSO 0%, oxytocin 100% | activation, % at 3 µM | actives 0.32% (n = 320,000);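 active = activation above the mean of all tested compounds plus 3 SD, cutoff set per screening run, cut at about 20% in these data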;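 note: peak over basal fluorescence ratio from a 100 s FLIPR kinetic read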
TAAR1 antag: human TAAR1 antagonism. CHO RD-HGA16 TAAR1, Fluo-8 calcium fluorescence, antagonist. inhibition, % at 3 µM. actives 1.5% (n = 360,000). Q96RJ0;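 active = inhibition above a per-plate cutoff, the mean inhibition of test compounds on that plate plus 3 SD, cut at about 49% in these data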;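 note: 0% = DMSO plus EC80 beta-PEA response and 100% = DMSO alone without agonist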
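Test system: RD-HGA16 CHO cells with stable hTAAR1 and Gα16 / Probe or stimulus: EC80 β-phenethylamine stimulus / Times: seeding 17-24 h prior, 75-min 37 °C, 30-min RT dye loading / Detection: Fluo-8 calcium-sensitive fluorescence / Read-out basis: % inhibition scaled between DMSO and EC80 PEA controls / Repeats: singlicate, one well per test compound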
TAAR1 nonsel count: counter-screen for TAAR1 antagonists: nonselective antagonists | counterscreen cell line, calcium fluorescence, antagonist mode | actives 77% (n = 2,400) | shares compounds with TAAR1 antag | inhibition, % at 3 µM; in the data active = inhibition above about 22%;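 note: CHO-Ga16 host cells stimulated with ATP at an EC80 level; 0% = agonist EC80 plus vehicle and 100% = vehicle without agonist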
TAAR1 antag conf: human TAAR1 antagonism, confirmed | shares compounds with TAAR1 antag | TAAR1-expressing cells, fluorescence antagonist read-out | inhibition, % at 3 µM | actives 40% (n = 2,400); in the data active = inhibition above about 49%;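 note: CHO-Ga16 host cells challenged with agonist PEA near its EC80; 0% = agonist at EC80 plus vehicle and 100% = vehicle with no agonist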
Ga16 nonsel ag: nonselective Ga16 agonist in TAAR1 antagonist counter-screen; Ga16-expressing cells, calcium fluorescence, agonist counterscreen; activation, % at 3 µM; shares compounds with TAAR1 antag; actives 18% (n = 2,400); in the data active = activation above about 12%;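 note: 0% = vehicle wells and 100% = saturating stimulus response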
TAAR1 ag counter: activates human TAAR1 in antagonist counter-screen | activation, % at 3 µM | shares compounds with TAAR1 antag | actives 2% (n = 2,400) | hTAAR1 cell line, fluorescence activation, agonist mode; in the data active = activation above about 37%;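 note: CHO cells stably expressing TAAR1 with calcium dye readout; 0% = DMSO vehicle and 100% = full agonist response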
Active calls of the source: *; / = no result shown.

SMILES	V1aR counter	OXTR potentiate	TAAR1 agonist	OXTR ag	TAAR1 antag	TAAR1 nonsel count	TAAR1 antag conf	Ga16 nonsel ag	TAAR1 ag counter
CCN1C(c2ccccc2)C(C)C(=O)C(C)C1c1ccccc1 (stereo not given)	-1	-5	0	-3	52*	13	-6	-1	-5
COc1ccc(NC(=O)Nc2nccs2)cc1	1	-1	21	2	12	/	/	/	/
Cc1ccc(-c2cc(C(=O)N(C)CC(=O)Nc3ccccc3Br)c3ccccc3n2)o1	-2	-9	14	-1	66*	34*	50*	12*	13
COc1ccc(C(=O)NNC(=O)COc2ccc(Cl)cc2C)cc1S(=O)(=O)N1CCOCC1	-1	-1	-2	-1	9	/	/	/	/
CC1CCN(C(=O)c2ccc(NS(=O)(=O)c3ccccc3)cc2)CC1	2	-7	7	4	11	/	/	/	/
COCc1c(C(=O)N2CCN(Cc3c(F)cccc3Cl)CC2)oc2ccccc12	2	-10	5	0	30	/	/	/	/
Cc1ccc2nc(NC(=O)CS(=O)(=O)Cc3ccccc3)sc2c1	0	-5	3	4	1	/	/	/	/
Cc1ccc(NC(=O)CN(Cc2ccco2)Cc2ccccc2O)cc1C	4	-8	3	3	52*	24*	45	5	7
O=C(Nc1cccc(NC(=O)c2cncc(Br)c2)c1)c1cncc(Br)c1	3	-7	33	1	67*	29*	52*	17*	15
Cc1ccc(NC(=O)NCc2ccco2)cc1[N+](=O)[O-]	/	/	7	/	-8	/	/	/	/
C=CCn1c(=S)[nH]c2cc(C(=O)Nc3ccc(OC)c(OC)c3)ccc2c1=O	7	-14	19	7	62*	33*	45	12*	18
COc1ccccc1-c1ccc(OCCCN2CCC(C(O)(c3ccccc3)c3ccccc3)CC2)cc1	/	/	32	/	56*	42*	59*	15*	37
Cc1ccccc1C(=O)N[C@H](C(=O)N1CCC[C@H]1C(=O)NCCc1ccccc1Cl)C1CCCCC1	/	/	16	/	24	/	/	/	/
COc1ccc2c(c1)C1NC(=S)NC(C)(O2)C1C(=O)Nc1ccc(C)cc1C (stereo not given)	0	-4	1	-1	10	/	/	/	/
COc1ccc(CCNC(=O)C(=O)NCC2OCCN2C(=O)c2ccc(Cl)cc2)cc1 (stereo not given)	2	-2	12	1	60*	22*	37	8	12
CCCn1c(N)c(C(=O)CSc2nc3ccccc3s2)c(=O)[nH]c1=O	12	-14	19	10	26	/	/	/	/
CC(C)(C)c1cc(C(=O)NCc2cc(F)cc3c2OCOC3)n(Cc2ccccc2)n1	-2	-15	4	-2	81*	34*	55*	5	2
Cc1ccc(S(=O)(=O)NCc2ccccc2)cc1C(=O)N1CCCCC1	2	-7	3	0	-6	/	/	/	/
COc1ccc(N(Cc2cc3ccccc3[nH]c2=O)S(=O)(=O)c2ccc(C)cc2)cc1	0	-8	1	0	55*	21	36	8	9
COc1cc(Cl)cc(NC(=O)CCN2CCN(C)CC2)c1	1	-3	26	0	-3	/	/	/	/
CCN=C(Nc1cccc(F)c1)SC1CC(=O)N(c2ccc(OC)cc2)C1=O (stereo not given)	2	-6	15	2	72*	34*	55*	7	6
COc1ccc([C@H]2CC(=O)C=C(c3ccccc3Oc3ccccc3)C2)cc1	2	-8	8	3	50*	11	17	1	2
CC(=O)N1CCN(c2ccc(NC(=O)c3ccc(Cl)cc3)cc2)CC1	0	-5	3	0	15	/	/	/	/
COC(=O)c1cc(OC)c(OC)cc1NC(=S)NC(=O)c1ccco1	0	-4	-1	-1	-1	/	/	/	/
CCOC(=O)c1[nH]c2ccc(OC)cc2c1NC(=O)CN1CCc2ccccc2C1	1	-6	17	2	60*	23*	51*	11	23
SMILES	V1aR counter	OXTR potentiate	TAAR1 agonist	OXTR ag	TAAR1 antag	TAAR1 nonsel count	TAAR1 antag conf	Ga16 nonsel ag	TAAR1 ag counter
CCOc1ccc(/C=C2\SC(=O)N(CCNC(=O)C3COc4ccccc4O3)C2=O)cc1OC (stereo not given)	5	-12	9	7	78*	35*	47	9	4
O=C(Nc1nc2ccsc2c(=O)s1)c1ccco1	-1	4	1	-1	-4	/	/	/	/
O=CN(Cc1ccccc1)c1cc([N+](=O)[O-])ccc1OCc1ccccc1	/	/	-2	/	27	/	/	/	/
Cc1ccc(/C=N/NC(=O)CSc2nnc(-c3ccc(Cl)cc3)n2-c2ccccc2)o1	0	-7	12	-2	58*	26*	45	7	5
CCCCN(Cc1cc2cc(OC)ccc2[nH]c1=O)S(=O)(=O)c1ccc(C)cc1	1	-24	5	-2	77*	14	48	7	22
O=C(CCc1ccccc1)NCCCNC(=O)CCc1ccccc1	0	-6	0	0	-10	/	/	/	/
COc1ccc(-c2cc(NC(C)=O)c3ncc(-c4ccccc4)n3c2)c(OC)c1	/	/	3	/	68*	26*	32	8	5
COCCn1c(=O)[nH]c2cc(C(=O)Nc3ccc(OC)c(Cl)c3)ccc2c1=O	3	0	/	0	/	/	/	/	/
CCn1c(SCC(=O)N2CCc3ccccc32)nnc1-c1c[nH]c2ccccc12	-1	-6	11	-1	55*	16	34	6	8
Cc1ccccc1OCc1nnc(SCC(=O)Nc2ccc3nc(SCC(=O)NC(C)(C)C)sc3c2)n1C	1	-9	22	1	61*	43*	62*	10	6
